The structures appear in SMILES notation.

In ChEMBL document CHEMBL1125200, “Structure-activity relationships of estrogenic ligands: synthesis and evaluation of (17 alpha, 20E)- and (17 alpha, 20Z)-21-halo-19-norpregna-1,3,5(10),20-tetraene-3,17 beta-diols” (J Med Chem, 1991) one finds RBA and relative binding affinity (RBA) data, which are given here for six compounds.

Test [1] concerns the target T1, Estrogen receptor (Rattus norvegicus) (UniProt P06211+Q62986). The experiment in a line: Relative binding affinity (RBA) for estrogen receptor of rat uterine cytosol at 25 degree C relative to Estradiol. In kind it is protein assay. The gist of the method:
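Cytosol source is the uterus of immature female Holtzman rats (21–25 days old), kept in liquid nitrogen. Graded concentrations of unlabeled ligand compete with [³H]estradiol during an 18 h incubation at 25 °C. RBA is expressed against estradiol set at 100.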

For test [2], the target named is T1, Estrogen receptor (Rattus norvegicus). The experiment in a line: Relative binding affinity (RBA) for estrogen receptor of rat uterine cytosol at OC relative to Estradiol. It is filed as protein assay. In outline:
(§1)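 Uterine cytosol from immature female Holtzman rats (21–25 days old), stored in liquid nitrogen. Competition assay with varying concentrations of unlabeled competitor against [³H]estradiol, incubated at 0–4 °C for 1–2 h. RBA is reported relative to estradiol (RBA = 100).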

The target in test [3] is T2, Estrogen receptor (Ovis aries) (UniProt P49885+Q9TU15). The experiment in a line: Relative binding affinity (RBA) for estrogen receptor in lamb uterine cytosol at OC relative to Estradiol. In kind it is protein assay. The note with it: Uterus. The gist of the method:
(§2)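 Competitive estrogen receptor binding in lamb uterine cytosol, with estradiol as the standard ligand (RBA = 100). Incubation was at 0–4 °C for 1–2 h.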

Test [4] concerns the target T2, Estrogen receptor (Ovis aries). As to the kind of experiment: Relative binding affinity (RBA) for estrogen receptor of lamb uterine cytosol at OC relative to Estradiol. In kind it is protein assay. In outline:
as §2

The target in test [5] is T1, Estrogen receptor (Rattus norvegicus). The experiment in a line: Relative binding affinity (RBA) for estrogen receptor in rat uterine cytosol at OC relative to Estradiol. The note with it: Uterus. In outline: as §1

Regarding `C[C@]12CC[C@@H]3c4ccc(O)cc4CC[C@H]3[C@@H]1CC[C@@]2(O)/C=C/Br`, the RBA in test [1] stood at 661. The relative binding affinity (RBA) amounted to 195 in test [2] and 117 in test [3].

In test [1], `C[C@]12CC[C@@H]3c4ccc(O)cc4CC[C@H]3[C@@H]1CC[C@@]2(O)/C=C/I` had an RBA of 776. This compound also registered a relative binding affinity (RBA) in test [2] of 202.

In turn, `C[C@]12CC[C@@H]3c4ccc(O)cc4CC[C@H]3[C@@H]1CC[C@@]2(O)/C=C/Cl` registered an RBA in test [1] of 199. The relative binding affinity (RBA) came out at 126 in test [2] and 74 in test [3].

`C[C@]12CC[C@@H]3c4ccc(O)cc4CC[C@H]3[C@@H]1CC[C@@]2(O)/C=C\I` displayed an RBA in test [1] of 62. The same compound had a relative binding affinity (RBA) in test [2] of 77.

Take `C[C@]12CC[C@@H]3c4ccc(O)cc4CC[C@H]3[C@@H]1CC[C@@]2(O)/C=C\Cl`: the relative binding affinity (RBA) worked out at 115 in test [4] and 102 in test [5]. Further, in test [1], the RBA was determined as 89.

Consider `C[C@]12CC[C@@H]3c4ccc(O)cc4CC[C@H]3[C@@H]1CC[C@@]2(O)/C=C\Br`, for which the relative binding affinity (RBA) in test [4] worked out at 71; in test [5] it was 78. The RBA in test [1] is 56.
